Published values from different studies.
Compare with care: the assays were run in different laboratories.
Target: Interleukin-1 receptor-associated kinase 1 (IRAK1, Homo sapiens, UniProt P51617)

Structure (SMILES)	test	setting	remaining binding [%]
O=C(NCC1CCOCC1)c1n[nH]cc1NC(=O)c1c(F)cccc1F	binding, competition with immobilised ligand	1 µM	98
CCN1CCN(Cc2ccc(C(=O)Nc3ccc(C)c(Oc4ccc5c(c4)CC(=O)N5)c3)cc2C(F)(F)F)CC1	binding, competition with immobilised ligand	1 µM	100
Cc1cnc(Nc2ccc(C(=O)N3CCC(N4CCCC4)CC3)cc2)nc1-c1cc2ccccc2s1	binding, competition with immobilised ligand	1 µM	0
Cc1c(NC(=O)c2cc(C(N)=O)nc3cc(F)ccc23)c(C(F)(F)F)nn1Cc1ccc(C(C)(C)C)cc1	cell-free assay, competition with immobilised ligand	1 µM	100
C[C@@H](c1ccc(-n2cnc3c(N)ncnc32)cc1)N1CCc2nn(C)c(Cc3ccccc3)c2C1=O	binding, competition with immobilised ligand	0.1 µM	69
CNC(=O)[C@@H]1CC[C@@H](n2c(-c3ccc4cnccc4c3)nc3ccc(C(=O)NCc4cccc(C(N)=O)c4)cc32)C1	binding, competition with immobilised ligand	1 µM	100
C[C@H]1CCN(c2nccc(-c3cnn4ncccc34)n2)C1	binding	1 µM	100
COc1cnc(Nc2cccc(S(N)(=O)=O)c2)nc1N1CCN(c2ccccc2)CC1	binding, competition with immobilised ligand	1 µM	68
C[C@@]1(Cc2ccc(C#N)cc2)C(=O)N(c2cc(Cl)cc(Cl)c2)c2ncc(C(=O)NC3(c4nc(C5CCC5)no4)CC3)n21	cell-free assay, competition with immobilised ligand	1 µM	100
O=C(c1ccc(Nc2ncc(Cl)c(-c3ccc(Cl)s3)n2)cc1)N1CCC(N2CCCC2)CC1	binding, competition with immobilised ligand	1 µM	0.05
CC1CCCN1c1nccc(-c2cnn3ncccc23)n1 (stereo not drawn)	binding	1 µM	85
Cc1nccc(COC(=O)N2C[C@@H]3[C@@H](CNC(=O)c4ccc5[nH]nnc5c4)[C@@H]3C2)n1	cell-free assay, competition with immobilised ligand	1 µM	81
O=C(c1ccc(Nc2ncc(Cl)c(-c3cc4ccccc4s3)n2)cc1)N1CCC(N2CCCC2)CC1	binding, competition with immobilised ligand	1 µM	0
CN(CCCC(F)(F)F)c1nccc(-c2cnn3ncccc23)n1	binding	1 µM	100
CCCOc1ccc([C@H]2[C@H](C(=O)O)[C@@H](c3ccc4c(c3)OCO4)CN2CC(=O)Nc2c(CC)cccc2CC)cc1	cell-free assay, competition with immobilised ligand	1 µM	67
Cc1cnn2ncc(-c3ccnc(N(C)C)n3)c2c1	binding	1 µM	100
Nc1ncc2c(n1)-c1c([nH]c3ccc(C#CC4CC4)cc13)CCCC2	binding, competition with immobilised ligand	1 µM	96
c1cnn2ncc(-c3ccnc(N4CCC45COC5)n3)c2c1	binding	1 µM	76
CN(c1ccnc(CNc2nc(Nc3ccc4c(c3)CC(=O)N4)ncc2C(F)(F)F)n1)S(C)(=O)=O	cell-free assay, competition with immobilised ligand	1 µM	13
N[C@H]1CCN(c2nccc(-c3cnn4ncccc34)n2)C1	binding	1 µM	90
C[C@H](c1cccc(C#N)c1)n1cc(Cl)cc(C(N)=O)c1=N	cell-free assay, competition with immobilised ligand	1 µM	71
